The results in this text go back to ChEMBL document CHEMBL1212887, “Design, synthesis, and biological evaluation of prenylated chalcones as 5-LOX inhibitors” (Bioorg Med Chem, 2010).

One data set deals with MCF7. As to the kind of experiment: Cytotoxicity against human MCF7 cells after 24 hrs by MTT assay. It is filed as functional. Particulars: MCF7, 24 h. The gist of the method:
(§1)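 Cells kept at 37 °C in humidified 5% CO2 and seeded at 5 × 10³ cells/well the day before. They were PBS-washed, given fresh medium, then exposed to test compounds (0.1–100 µM) for 24 h. MTT (5 mg/mL in PBS) was then added for 4 h at 37 °C. Formazan was dissolved in DMSO and OD read at 570 nm. Each concentration was run in three experiments, three replicates each.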
For orientation: Tetrazolium assays rely on reduction of a dye to a coloured formazan, in cell work by metabolically active cells.
Broadly, the GI50 is the concentration that inhibits growth by half. On to `COc1cc(/C=C/C(=O)c2ccc(OCC=C(C)C)cc2OCC=C(C)C)cc(OC)c1OC`, for which growth was halved (GI50) at 9 µM. This counts as single-digit micromolar.

For the molecule `COc1cc(/C=C/C(=O)c2ccc(OCC=C(C)C)cc2O)cc(OC)c1OC`, the GI50 is 81 µM.

In turn, `COc1cccc(/C=C/C(=O)c2ccc(OCC=C(C)C)cc2OCC=C(C)C)c1OC` displayed a 50% growth inhibitory concentration (GI50) of 73 µM.

In turn, `COc1ccc(/C=C/C(=O)c2ccc(OCC=C(C)C)cc2O)cc1` gave a 50% growth inhibitory concentration (GI50) of 97.5 µM.

On to `COc1ccc(/C=C/C(=O)c2ccc(OCC=C(C)C)cc2O)cc1OC`, for which the concentration for 50% growth inhibition (GI50) was greater than 100 µM.

`COc1ccc(/C=C/C(=O)c2ccc(OCC=C(C)C)cc2OCC=C(C)C)cc1OC` showed a GI50 of 66.5 µM.

The molecule `COc1cccc(/C=C/C(=O)c2ccc(OCC=C(C)C)cc2O)c1OC` came in with a GI50 greater than 100 µM.

Consider `COc1ccc(/C=C/C(=O)c2ccc(OCC=C(C)C)cc2OCC=C(C)C)c(OC)c1OC`, for which it took 92 µM to inhibit growth by half (GI50).

Molecule `COc1ccc(/C=C/C(=O)c2ccc(OCC=C(C)C)cc2OCC=C(C)C)cc1` displayed a GI50 of 67.5 µM.

`COc1ccc(/C=C/C(=O)c2ccc(OCC=C(C)C)cc2O)c(OC)c1OC` gave a GI50 greater than 100 µM.

In a further data set the test system is COLO 205. Kind of data set: Cytotoxicity against human COLO205 cells after 24 hrs by MTT assay. It is filed as functional. As to conditions: COLO 205, 24 h. The gist of the method:
as §1
For the molecule `COc1cc(/C=C/C(=O)c2ccc(OCC=C(C)C)cc2OCC=C(C)C)cc(OC)c1OC`, it took 78 µM to inhibit growth by half (GI50).

Regarding `COc1cc(/C=C/C(=O)c2ccc(OCC=C(C)C)cc2O)cc(OC)c1OC`, the GI50 stood at 96 µM.

In the case of `COc1cccc(/C=C/C(=O)c2ccc(OCC=C(C)C)cc2OCC=C(C)C)c1OC`, growth was halved (GI50) at 99 µM.

Molecule `COc1ccc(/C=C/C(=O)c2ccc(OCC=C(C)C)cc2O)cc1` registered a 50% growth inhibitory concentration (GI50) greater than 100 µM.

As for `COc1ccc(/C=C/C(=O)c2ccc(OCC=C(C)C)cc2O)cc1OC`, the GI50 is greater than 100 µM.

Molecule `COc1ccc(/C=C/C(=O)c2ccc(OCC=C(C)C)cc2OCC=C(C)C)cc1OC` returned a GI50 of 90 µM.

`COc1cccc(/C=C/C(=O)c2ccc(OCC=C(C)C)cc2O)c1OC` had a GI50 greater than 100 µM.

The molecule `COc1ccc(/C=C/C(=O)c2ccc(OCC=C(C)C)cc2OCC=C(C)C)c(OC)c1OC` gave a GI50 greater than 100 µM.

Turning to `COc1ccc(/C=C/C(=O)c2ccc(OCC=C(C)C)cc2OCC=C(C)C)cc1`, the GI50 was 97 µM.

Take `COc1ccc(/C=C/C(=O)c2ccc(OCC=C(C)C)cc2O)c(OC)c1OC`: the GI50 was greater than 100 µM.

The next data set deals with HaCaT. As to the kind of experiment: Cytotoxicity against human HaCaT cells at up to 100 uM after 24 hrs by MTT assay. It is filed as cell-based.
Settings: not given
The gist of the method: as §1
For `COc1cc(/C=C/C(=O)c2ccc(OCC=C(C)C)cc2OCC=C(C)C)cc(OC)c1OC`, the Activity result is “Non-toxic”.

For the next data set, the target named is 5-lipoxygenase (Solanum tuberosum). Kind of data set: Inhibition of 5-lipoxygenase.
Settings: not given
As a reminder, the IC50 is the point on the concentration scale where inhibition reaches its midpoint. Turning to `COc1cc(/C=C/C(=O)c2ccc(OCC=C(C)C)cc2OCC=C(C)C)cc(OC)c1OC`, half-maximal inhibition (IC50) required 4 µM. In other words, the single-digit micromolar range.

The molecule `COc1cc(/C=C/C(=O)c2ccc(OCC=C(C)C)cc2O)cc(OC)c1OC` displayed an IC50 greater than 100 µM.

Take `COc1ccc(/C=C/C(=O)c2ccc(OCC=C(C)C)cc2O)cc1`: the IC50 is greater than 100 µM.

On to `COc1ccc(/C=C/C(=O)c2ccc(OCC=C(C)C)cc2O)cc1OC`, for which the IC50 is greater than 100 µM.

As for `COc1ccc(/C=C/C(=O)c2ccc(OCC=C(C)C)cc2OCC=C(C)C)cc1OC`, the IC50 came out at 9 µM.

As to `COc1cccc(/C=C/C(=O)c2ccc(OCC=C(C)C)cc2O)c1OC`, the IC50 was greater than 100 µM.

Consider `COc1ccc(/C=C/C(=O)c2ccc(OCC=C(C)C)cc2OCC=C(C)C)c(OC)c1OC`, for which the midpoint of inhibition, the IC50, lay at 49 µM.

Molecule `COc1ccc(/C=C/C(=O)c2ccc(OCC=C(C)C)cc2O)c(OC)c1OC` showed an IC50 greater than 100 µM.
